Hits are enriched below; roughly 1.9% of the tested compounds scored in any of these assays.
sPLA2-III inh: Blocks human group III sPLA2 activity | inhibition, % at 12.2 µM | AID 743126 | 0.56% of 370,000 active | Q9NZ20 | QFRET BODIPY PC-A2 liposome hydrolysis, fluorescence;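 active means inhibition above mean plus 3 SD of compounds lying within the high and low control bounds, cut at about 19% in these data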;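 further: 0% = median of test compound wells and 100% = no enzyme DMSO wells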
PLC-gamma1 inh: inhibitors of human phospholipase C gamma1; P19174; purified PLC-gamma1, fluorogenic substrate, fluorescence; inhibition, % at 12.2 µM; 0.84% of 370,000 active; in the data active means inhibition above about 9.5%
Arr AP2 block: human beta-arrestin and AP2 interaction inhibition; FITC-arrestin peptide / GST-AP2 beads, flow cytometry; AP2 beta2 appendage carries R879A mutation; inhibition, % at 10 µM; 0.31% of 340,000 active; AID 504490;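 active means inhibition above a set limit, near 3 SD of compounds lacking own fluorescence, cut at about 54% in these data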;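 further: plate controls were DMSO wells for no effect and 5 µM unlabelled arrestin peptide for full effect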
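system = GST-tagged AP2 beta2-adaptin appendage (R879A) on 4 µm glutathione beads | reagent = FITC-labelled arrestin peptide probe, 50 nM final | schedule = compound with beads 12 min RT, then probe 1 h RT | signal = HyperCyt-sampled flow cytometry, FL1 channel, ex 488/em 535 nm | read-out = percent response from loss of bead-bound FITC fluorescence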
PLC-beta3 inh: blocks human PLC-beta3 enzyme activity | Q01970 | inhibition, % at 12.2 µM | 0.18% of 370,000 active | Purified PLC-beta3, fluorogenic substrate, fluorescence;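 further: 0% = median of compound wells on plate and 100% = full blocker control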
proCasp7 act: counter-screen for procaspase-3 activators: activators of human procaspase-7 | P55210 | recombinant procaspase-7, Ac-DEVD-pNA absorbance 405 nm; D23A/D198A/D206A triple mutant, cannot self-cleave; scale: DMSO 0, 5 µM enzyme 100 | activation, % at 8.5 µM | 0.093% of 330,000 active;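 active means percent activation above the screen-wide mean plus 3 SD, cut at about 25% in these data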
Target sequence (P55210 whole entry D23A/D198A/D206A): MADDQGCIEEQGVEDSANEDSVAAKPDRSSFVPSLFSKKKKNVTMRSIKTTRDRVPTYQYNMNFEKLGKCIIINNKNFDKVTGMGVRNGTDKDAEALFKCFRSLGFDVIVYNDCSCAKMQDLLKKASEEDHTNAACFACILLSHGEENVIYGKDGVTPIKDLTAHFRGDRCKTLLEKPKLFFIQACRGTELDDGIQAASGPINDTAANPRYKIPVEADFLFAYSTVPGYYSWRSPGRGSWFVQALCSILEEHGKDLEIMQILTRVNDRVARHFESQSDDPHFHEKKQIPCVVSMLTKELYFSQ
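Replicates: singlicate. Assay system: Procaspase-7 triple mutant (PC-7 D3A). Signal: 405 nm absorbance of p-nitroaniline. Times: 1 h preincubation, 2 h reaction. Buffer or medium: Zinc-free HEPES pH 7.4 with 300 mM NaCl, 0.01% Triton X-100. Also added: DEVD-pNA substrate. Benchmarks: DMSO wells as 0%, DMSO with 5 µM added PC-7 as 100%.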
procasp3 activ: procaspase-3 (human) activation. recombinant procaspase-3 D3A, Ac-DEVD-pNA absorbance 405 nm. 0.11% of 330,000 active. P42574. activation, % at 8.5 µM;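 active means activation above the mean of all tested compounds plus 3 SD, cut at about 21% in these data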;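 further: 0% = DMSO alone and 100% = DMSO wells spiked with extra 5 µM PC-3 D3A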
Target sequence (P42574 whole entry D9A/D28A/D175A): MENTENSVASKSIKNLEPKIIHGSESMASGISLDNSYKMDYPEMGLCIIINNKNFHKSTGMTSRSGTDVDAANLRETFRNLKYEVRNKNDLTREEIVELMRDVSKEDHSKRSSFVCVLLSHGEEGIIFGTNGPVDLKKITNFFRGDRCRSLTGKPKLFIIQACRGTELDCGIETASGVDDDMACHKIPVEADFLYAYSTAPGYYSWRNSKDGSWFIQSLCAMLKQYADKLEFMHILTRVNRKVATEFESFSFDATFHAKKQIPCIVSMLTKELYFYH
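Evaluation: percent activation relative to control range; Material: Procaspase-3 D3A mutant, all three cleavage aspartates alanine; Compound: single dose, 8.5 µM nominal compound, 0.8% DMSO; Replication: one well per compound; Signal: absorbance at 405 nm, 0 and 120 min; Schedule: 1 h preincubation plus 2 h reaction at 25 °C.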
PLCg1 ctr: counter-screen for PLC-beta3 inhibitors: inhibitors of human PLC-gamma1; purified PLC-gamma1, fluorogenic substrate, fluorescence; 3.1% of 3,300 active; inhibition, % at 12.3 µM; AID 743258; shares compounds with PLC-gamma1 inh; in the data active means inhibition above about 9.5%
PLCb3 confirm: confirmation of human PLC-beta3 inhibitors | shares compounds with PLC-gamma1 inh | purified PLC-beta3, fluorogenic substrate fluorescence | inhibition, % at 12.3 µM | 1% of 3,300 active
Numbers without * were called inactive; x = no result given. Unless noted, no stated cut-off is given here; in the data, active means inhibition above about 11%; inactive means the rest.

SMILES	sPLA2-III inh	PLC-gamma1 inh	Arr AP2 block	PLC-beta3 inh	proCasp7 act	procasp3 activ	PLCg1 ctr	PLCb3 confirm
COC(=O)[C@]12C[C@H](CC(=O)NCC3CCCCC3)C(=O)N(Cc3ccccc3)C1=C[C@H](C(C)C)O[C@@H]2C1CC1	-6	5	x	12*	x	x	-1	-1
CO/N=C/C(C#N)=C/c1ccc(OC)cc1	4	15*	0	7	5	9	-2	1
CC(=O)Oc1cc2c(s1)CCN(C(C(=O)C1CC1)c1ccccc1F)C2 (stereo not given)	-4	-21	x	-30	x	x	x	x
COCCN(C(=O)CSc1nnc(-c2ccccc2OC)o1)c1c(N)n(CC(C)C)c(=O)[nH]c1=O	7	-3	-4	-9	2	11	x	x
CCc1ccc(NC(=O)CSc2nnc(CC)c(CC)n2)cc1	-7	-2	-15	-1	3	1	x	x
COC(=O)C1CN(Cc2cn(Cc3ccc(Cl)cc3)nn2)CCS(=O)(=O)N1Cc1ccc(OC)cc1 (stereo not given)	-5	-10	x	-19	x	x	x	x
Cc1onc(-c2c(Cl)cccc2Cl)c1C(=O)ONC(=O)c1cc(C(F)(F)F)cc(C(F)(F)F)c1	12	10*	-4	5	5	-3	4	4
CCOC(=O)C1=NOC(C(C)=O)(C(=O)N2CCOCC2)C1 (stereo not given)	15	2	x	-3	x	x	x	x
O=C1c2ccccc2C(=O)N1CCCCN(C(=O)c1ccc([N+](=O)[O-])cc1)c1ccc(Cl)cc1	-21	12*	5	3	4	-6	4	2
Oc1ccc(-c2n[nH]c(=S)n2Cc2ccco2)cc1	5	-1	-4	0	-16	-12	x	x
Oc1ccc(C[C@@H]2CNCCN2CCc2cccc3ccccc23)cc1	-1	0	-1	1	4	-4	x	x
Cc1ccc(S(=O)(=O)N2CCOCC2)cc1NC(=O)c1cc2c(s1)CCC2	-10	10*	9	3	7	1	-6	-2
Cc1c(C(=O)NCc2cccnc2)sc2ncn(CC(=O)N3CCCCC3C)c(=O)c12 (stereo not given)	4	11*	1	3	x	x	-6	-4
Cc1csc(NC(=O)c2ccccc2)n1	-4	3	29	-4	10	4	x	x
COc1cc(NS(=O)(=O)c2cn(C)cn2)cc(OC)c1	2	0	-7	-4	-2	6	x	x
CC(=O)OC(C)C(=O)NS(=O)(=O)c1ccc(C)cc1 (stereo not given)	15	8	11	3	0	2	x	x
Cc1cnnc2c1-c1no[n+]([O-])c1CC2	9	13*	25	9	0	-2	0	2
COc1cc(C(=O)Nc2ccc3c(c2)C(=O)N(CCC(=O)O)C3=O)cc(OC)c1OC	7	11*	2	5	-1	-3	9.5*	3
C=CCN=C1NC(c2ccc(F)cc2)C(C(=O)OC)=C(C)N1Cc1ccccc1C(F)(F)F (stereo not given)	0	-1	x	0	x	x	x	x
COC(=O)[C@]12C[C@H](CC(=O)NCc3cccc(C(F)(F)F)c3)C(=O)N(Cc3ccco3)C1=C[C@H](C(C)(C)C)O[C@@H]2C	-5	-1	x	1	x	x	x	x
COCC(O)CSc1c([N+](=O)[O-])nc(C)n1Cc1ccc(OC)c([N+](=O)[O-])c1 (stereo not given)	7	10*	17	2	12	0	7	5
COc1cccc(N2CCN(C(=O)Cn3c(=O)oc4ccccc43)CC2)c1	-1	9.8*	0	-2	-7	-7	-3	-6
Cc1ccc(CN2CCCCC(NC(=O)c3c(F)cccc3F)C2=O)cc1 (stereo not given)	0	0	x	-1	x	x	x	x
COc1ccccc1NS(=O)(=O)c1ccc(N/N=C(\C)C(C)C)c([N+](=O)[O-])c1	-8	9.9*	9	13*	3	-4	8	3
O=C(Nc1ccccc1Cl)c1cc(C2CCCN(S(=O)(=O)c3cccs3)C2)on1 (stereo not given)	-15	-3	x	-2	x	x	x	x
SMILES	sPLA2-III inh	PLC-gamma1 inh	Arr AP2 block	PLC-beta3 inh	proCasp7 act	procasp3 activ	PLCg1 ctr	PLCb3 confirm
CCCCNC(=O)C1CCCN1C(=O)Nc1ccc2c(c1)OCO2 (stereo not given)	0	0	x	0	x	x	x	x
COc1ccc(C2=NN(C(=O)CSC3=NN4CCCC(=O)N=C4S3)C(c3cccc(OC)c3OC)C2)cc1 (stereo not given)	0	9.7*	0	7	-6	0	-4	-6
Cc1ccc(CN2CCC(c3cc(-c4ccc(Cl)cc4)n[nH]3)CC2)cc1	-13	11*	-5	-2	1	0	-3	-5
Cc1ccc(SCc2cc(=O)n(C)[nH]2)cc1	-3	11*	-1	6	-9	0	-2	-3
CCCCN(C)CCCNC(=O)C1(O)c2ccccc2NC(=O)N1c1ccc(Cl)cc1 (stereo not given)	0	12*	-10	4	1	11	-5	-7
CC(C)(C)c1ccc(OCC(=O)NNC(=S)NC(=O)c2ccccc2[N+](=O)[O-])c(Br)c1	-3	3	-7	0	-11	5	x	x
N#Cc1cc(-c2ccccc2)nnc1Oc1ccccc1	5	13*	7	-2	-2	-3	-7	-4
COc1cc(NC(=O)CCCn2c(=S)[nH]c3ccccc3c2=O)cc(OC)c1OC	5	8	-9	4	4	3	x	x
C=CCN1[C@@H](Cc2ccccc2)COc2cc(F)ccc2S1(=O)=O	3	-2	x	3	x	x	x	x
COc1ccc(CNS(=O)(=O)/C=C/c2cc(C)ccc2CNC(=O)OC(C)(C)C)cc1	-16	3	x	2	x	x	x	x
COc1ccc(N(CC(=O)NN=C2CCN(C)CC2)S(=O)(=O)c2ccccc2)c(OC)c1	-15	-1	0	-7	5	-7	x	x
Cc1nn(-c2ccccc2)c(C)c1NC(=O)c1cccs1	3	12*	-3	2	12	-4	-6	-3
CCCCN(C(=O)CNC(=O)c1ccco1)C(C(=O)NC1CCCC1)c1ccc(OC)cc1 (stereo not given)	-2	12*	6	-1	8	5	-3	-2
COc1ccc(NC(=O)C2CCCN(S(C)(=O)=O)C2)cc1OC (stereo not given)	11	10*	-5	-1	13	0	-5	-4
CCCCS(=O)(=O)N1C2=NC3=C(C(=O)N(CCOC)C3=O)C3N(C)c4ccccc4[C@]23C[C@H]1CO (stereo not given in full)	9	0	x	-2	x	x	x	x

Screening data (PubChem)
